The list is not random: actives were taken first. Their share in the collection is about 2.3%.
PGC1a acetyl inh: inhibitors of PGC1a acetylation signal, primary screen, cell-based, U2OS, AlphaScreen, inhibitor mode. AlphaScreen anti-acetyl-lysine; with virally co-expressed GCN5 acetyltransferase. inhibition, % at 15.6 µM. 350,000 tested, 0.17% active. AID 651687, 2012;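 active = every replicate shows inhibition of at least 40%; inconclusive = mean inhibition at least 40% but some replicate below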;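 also: 0% = neutral control wells and 100% = positive control wells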
HIV Env fusion: inhibitors of HIV-1 Env-driven cell-cell fusion, primary screen, HeLa-JRFL effector, CEM21 target cells, luciferase; AID 651610, 2012; 360,000 tested, 1.1% active; inhibition, % at 12.3 µM;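 active = mean replicate inhibition score of at least 50 and every replicate individually at or above 50; inconclusive = only one of the two criteria met; inactive = mean below 50 and not all replicates reaching 50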;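 also: 0% = plate neutral controls and 100% = maraviroc near 300 nM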
PAX8 reporter: inhibitors of PAX8-driven TPO luciferase reporter, primary screen, RMG-I cells, single concentration | 360,000 tested, 1.2% active | inhibition, % at 12.6 µM | SteadyGlo, 24 h;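 active = mean replicate inhibition at least 60% with every replicate also reaching 60%; inconclusive = only one of the two criteria is met; inactive = mean below 60% and not all replicates reaching 60%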;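 also: luciferase light reporting Pax8 driven TPO promoter activity; plate controls were median of neutral control wells for no effect and mitoxantrone controls for full effect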
FN deposit inh: inhibitors of fibronectin matrix deposition, primary screen, AH1F cells, Alexa488-fibronectin fluorescence, plate reader; 350,000 tested, 0.086% active; inhibition, % at 12.6 µM; AH1F fibroblasts, overnight;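 active = mean inhibition across replicates of 30% or more, regardless of how many single replicates reach that level; inconclusive = mean under 30% yet at least half of replicates reach 30%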;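 also: positive control wells lacked labelled fibronectin entirely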
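Measured by – fluorescence 485/525 nm · System – AH1F fibroblast monolayer, labelled fibronectin deposition · Amount – 10000 cells per well · Buffer or medium – serum-reduced DMEM (2% serum) · Doses – single dose, pinned · Also added – fluorescent fibronectin at 24 nM final · Schedule – 1 h cell attachment, overnight exposure to compound and label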
F508del corr: F508del CFTR correction, initial screen, CFBE line, single point | CFBE cells, YFP halide quenching; stimulated with forskolin plus potentiator P3; % fluorescence drop versus neutral controls | activity (quench increase), % at 7.58 µM | 350,000 tested, 0.36% active;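 active = mean added fluorescence quench of at least 8% versus neutral control, with both replicates also reaching 8%; inconclusive = only one of the mean or replicate conditions met; inactive = mean below 8% and not both replicates reaching 8%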;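 also: cells transiently co-express mutant CFTR-F508del with the halide-sensitive YFP; corrector assay measuring rescue of mutant channel to the surface after 24 h compound exposure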
EWS-Fli block: EWS/Fli-driven NR0B1 reporter inhibitors, primary screen, A673 cells, NR0B1 luciferase, luminescence, MLPCN library. viability-normalised. AID 651661, 2012. 350,000 tested, 0.67% active. inhibition, % at 12.6 µM;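 active = mean inhibition of at least 50% after viability correction, with every replicate also passing that limit; inconclusive = mean reaches 50% but only one of two replicates passes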;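 also: firefly luciferase signal divided by Alamar Blue viability fluorescence both relative to DMSO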
* = called active by the depositor; u = inconclusive; x = no result given; [ ] = dose if it differs, or a comment.

SMILES | PGC1a acetyl inh | HIV Env fusion | PAX8 reporter | FN deposit inh | F508del corr | EWS-Fli block
Cc1noc(C)c1NC(=O)N(C)C[C@H]1OCc2ccccc2-c2ccccc2C(=O)N([C@@H](C)CO)C[C@H]1C | x | x | x | -12 | x | x
O=C(/C=C/c1cccs1)c1ccc(NC(=O)c2cccc(Br)c2)cc1 | 48* | -1 | -128 | -9 | x | x
O=C(C[C@@H]1C[C@H]2c3cc(NS(=O)(=O)c4ccc(F)cc4)ccc3O[C@H]2[C@@H](CO)O1)NCc1ccc(Cl)cc1 | 6 | 12[16.7 µM] | 0 | -21 | 3 | 5
CCOc1ccc(NC(=O)Nc2ccc3nsnc3c2)cc1 | -7 | -3 | -91 | -3 | 2 | -60
CCN(CC)c1ccc(C(=C2C=CC(=[N+](CC)CC)C=C2)c2ccccc2)cc1 | x | 81* | 113* | 38* | -9 | 40
CS(=O)(=O)N1C[C@@H]2N[C@H](C1)C2c1ccc(-c2ccc(F)cc2)cc1 (stereo partly specified) | x | x | x | -2 | x | x
C=C1C(=O)C23C(O)C1CCC2C12CCCC(C)(COC(C)=O)C1C(O)C3(O)OC2 (stereo unspecified) | x | -25 | 123* | 29 | -5 | 57*
O=C(Nc1ccc(Cl)c(Cl)c1)N[C@@H]1CC[C@H](CCNC(=O)c2ccc(F)cc2)O[C@@H]1CO | 6 | 14[16.7 µM] | 5 | 12 | -1 | -1
COC(=O)c1ccc(/C=C/c2c(-c3ccc(OC)cc3)oc3ccc(N4CCOCC4)cc23)cc1 | 8 | 18 | -22 | -9 | 9.6* | 7
CCc1n[n+](CC(=O)c2ccccc2)c(N)s1 | x | 16 | 30 | -2 | -4 | 59*
COc1cc(/C=C/C(=O)O)cc(S(=O)(=O)Nc2ccc3cn[nH]c3c2)c1OC | x | -6 | 9 | -6 | 8.8* | 9
O=C(C[C@H]1C[C@H]2c3cc(NC(=O)C4CCOCC4)ccc3O[C@H]2[C@H](CO)O1)NCC1CC1 | 0 | -13[16.7 µM] | -5 | -1 | 4 | 1
Cc1cccn2c(=O)nc(SCC(=O)Nc3cccc4ccccc34)nc12 | x | 88* | x | 0 | 2 | 0
C[C@H](CO)N1C[C@H](C)[C@H](CN(C)C(=O)Nc2ccccc2)Oc2ccc(NC(=O)Nc3ccc(C(F)(F)F)cc3)cc2C1=O | 0 | x | 74* | x | 2 | 0
COCC(=O)N1[C@H](CO)[C@@H](c2ccccc2)C12CN(C(=O)NC1CCCCC1)C2 | 5 | x | x | x | -2 | 4
COc1cc(/C=C/C(=O)O)cc(S(=O)(=O)Nc2ccc3[nH]c(=O)[nH]c3c2)c1OC | 4 | -22 | -15 | 2 | 0 | 0
O=C(NCC1CCCCC1)[C@H]1[C@H](CO)[C@H]2Cn3c(ccc(C4=CCCCC4)c3=O)[C@@H]1N2 | x | x | x | x | -2 | 4
CCc1nc2ccc(C(=O)NCCN3CCNC3=O)cn2c1N(CC)Cc1cccc(Br)c1 | x | 72* | -9 | -7 | -2 | 7
COc1cc(CNC(C)c2ccccc2)cc(Cl)c1OCC(=O)Nc1ccccc1 (stereo unspecified) | -41 | 71* | -16 | 26 | -3 | 14
CCN(CC)CCCNc1ccc2ncn3c4ccc(O)cc4c(=O)c1c23 | x | 37 | x | 1 | 20* | -10
CC12CCC(=O)N1C(C(=O)Nc1nc3ccc(S(C)(=O)=O)cc3s1)CS2 (stereo unspecified) | x | 55* | 2 | x | 2 | x
C[C@H](CO)N1C[C@H](C)[C@@H](CN(C)Cc2ccc(Cl)c(Cl)c2)OCCCC[C@H](C)Oc2ccc(NS(=O)(=O)c3ccc(Cl)cc3)cc2C1=O | -16 | -18[16.7 µM] | 101* | 3 | 3 | 8
COCC(=O)N(C[C@H]1N[C@@H](CO)[C@@H]1c1ccc(C2=CCCC2)cc1)C(C)C | -5 | x | -13 | -4 | 0 | -1
CC1=C(C(=O)NC2CCCC(C)C2C)C2(CCCCC2)OC1=O (stereo unspecified) | -6 | -7 | -6 | 2 | -4 | -2
COc1ccc(-c2c[n+]3c(n2-c2ccccc2)CCCCC3)cc1 | x | 25 | 56 | -10 | 0 | 17
SMILES | PGC1a acetyl inh | HIV Env fusion | PAX8 reporter | FN deposit inh | F508del corr | EWS-Fli block
Cn1cccc1/C=C1\CCc2ccccc2C1=O | 4 | -24 | 31 | -7 | 0 | 55*
O=S(=O)(/C(=C/c1ccc(C(F)(F)F)cc1)c1nc2ccccc2[nH]1)c1ccccc1 | x | -127 | 115* | 65* | x | x
CO[C@@H](CN(C)S(=O)(=O)c1ccc(F)cc1)[C@H](C)CN(C(=O)Nc1ccccc1F)[C@H](C)CO | -6 | 13[16.7 µM] | -58 | -4 | 1 | -22
COC(=O)/C(=C\Nc1ccc(OC)cc1)NC(=O)c1ccc(Cl)cc1Cl | -3 | x | x | x | x | x
C[C@@H]1CN([C@@H](C)CO)C(=O)c2cccc(NC(=O)c3ccc(-c4nccs4)cc3)c2O[C@@H]1CN(C)S(=O)(=O)c1ccc(Cl)cc1 | 7 | 4[16.7 µM] | 23 | -12 | 1 | 17
O=C(CCCOc1ccc(Cl)cc1Cl)Nc1cc(S(=O)(=O)N2CCOCC2)ccc1N1CCOCC1 | x | 79* | 18 | 9 | -2 | 16
CC(=O)Nc1ccc2c(c1)CC(=O)N(C)C[C@H](C)[C@H](CN(C)C)O2 | x | x | x | -19 | x | x
O=C(C[C@@H]1C=C[C@H](NS(=O)(=O)c2ccccc2)[C@H](CO)O1)N1CCc2ccccc2C1 | 4 | 15[16.7 µM] | 4 | x | 3 | -5
N=c1sccn1CC(=O)Nc1ccc(S(N)(=O)=O)cc1 | 12 | -10 | 21 | 1 | 11* | 8
CO[C@@H]1CN(C)C(=O)c2cc(NC(=O)c3ccc(F)cc3)ccc2OC[C@@H](C)NC[C@@H]1C | -6 | 1[16.7 µM] | 8 | 7 | 0 | -1
